Screen size: about 2,500 compounds; about 460 (18%) were called active. The list is a sample of the results. Values without a mark were called inactive.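 The calls were made as follows: active = mean activation above a cutoff of low control average plus 3 SD from the earlier screen (cut at about 12% in these data); inactive = the rest.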
test: compound fluorescence interference without thin filaments, confirmation, artefact control for cardiac RTF calcium sensitizer project, biochemical (AID 504382); conditions: IANBD fluorescence interference counterscreen, buffer, EC20 Ca2+; at 7.2 µM; stronger effect = higher value; scaled: EC20 calcium 0, EC100 calcium 100
How it was run: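 Also added: EC20 calcium, 0.472 mM; dosing: single nominal 7.2 µM compound dose, 0.7% DMSO final; timing: 15 min, 25 °C; detection: fluorescence intensity, excitation 480 nm, emission 540 nm; replicates: each compound tested in triplicate wells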

Row | SMILES | fluorescence artifact activation
1 | COc1cccc(N=C2NC(=O)/C(=C/c3cc([N+](=O)[O-])ccc3O)S2)c1 | 0.01%
2 | CN1CC[C@@H]2C(=O)N3CCc4ccc(Br)cc4[C@@H]3C[C@@H]21 | 0.24%
3 | CCC1(c2ccccc2)NC(=O)N(CC(=O)Nc2ccc(OC)nc2)C1=O (centres undefined) | -0.05%
4 | CCCCOc1cccc(C2C(C(=O)c3cccs3)=C(O)C(=O)N2Cc2cccnc2)c1 (centres undefined) | -0.01%
5 | CCCOc1ccc(C2C(C(=O)c3ccc(C)o3)=C(O)C(=O)N2CCCn2ccnc2)cc1 (centres undefined) | 20.7% (active)
6 | Cc1ccc(CNC(=O)c2cc(-c3ccccc3)nn2Cc2cc(C)no2)cc1 | 0.08%
7 | CN(C)C(=O)CN1C(=O)C2CCCCN2C(=O)c2ccccc21 (centres undefined) | 0.04%
8 | CCN(CC)c1ccc(/C=C(/C#N)c2nc3ccccc3[nH]2)c(OC(C)C)c1 | 41.8% (active)
9 | CCc1ccc2c(c1)C(NC(C)=O)C(=O)N2CC (centres undefined) | -0.03%
10 | N#Cc1ccc(S(=O)(=O)NC2CCCCNC2=O)cc1 (centres undefined) | 26.9% (active)
11 | Cc1ccc(C2C(C#N)=C(N)SC(N)=C2C#N)cc1 | 0.33%
12 | CN1CCS/C1=C/C=C1\SC(=S)N(CC(=O)O)C1=O | 18.9% (active)
13 | CCn1c(O)c(/C=N/N=C/c2ccccc2)c2ccc(C3=NNC(=O)CC3)cc21 | 0.02%
14 | O=C(CCC1CCCN(C(=O)c2ccncc2)C1)NCc1ccc(F)c(F)c1 (centres undefined) | 0.02%
15 | COC(=O)CN1C(=S)N(c2ccc(OC)cc2)C(=O)/C1=C/c1ccc(N2CCOCC2)cc1 | -0.04%
16 | CN(C)c1ccc(/C=C/C(=O)c2cc(Cl)ccc2O)cc1 | 0.19%
17 | N#Cc1ccccc1NC(=O)CNc1ccc(Cl)c(C(F)(F)F)c1 | 1.46%
18 | O=C(CNCc1cccs1)Nc1ccc(S(=O)(=O)N2CCCCC2)cc1 | 15.8% (active)
19 | CN(CC(=O)NCc1ccco1)S(=O)(=O)c1cccc2cccnc12 | 6.75%
20 | CCn1c(CSCc2ccccc2)n[nH]c1=S | 0.18%
21 | COCCNC(=O)CSc1nc(N)c(NC(=O)c2ccccc2F)c(=O)[nH]1 | 1.87%
22 | Cc1ccc(S(=O)(=O)c2c(N)n(Cc3ccco3)c3nc4ccccc4nc23)cc1 | 0.24%
23 | CCCNC(=O)c1ccc(N2CCC3(CC2)CC(c2cccc(Br)c2)=NO3)c(NC(=O)c2cccc(C)c2)c1 | 3.63%
24 | COc1ccc(CN=C2NC(=O)CC(C(=O)Nc3ccc(F)cc3)S2)cc1 (centres undefined) | 1.74%

Row | SMILES | fluorescence artifact activation
25 | Cn1cc(/C=C2\SC(=S)N(NC(=O)c3ccccc3)C2=O)c2ccccc21 | 2.64%
26 | CCOC(=O)c1ccc(N2C(=O)C3C(C2=O)C(C(=O)c2ccc(Cl)cc2)N2CCCC32)cc1 (centres undefined) | 1.5%
27 | O=C(c1ccc2c(=O)n3c(nc2c1)CCCCC3)N1CCN(c2cccc(Cl)c2)CC1 | 0.04%
28 | CCCC1C(c2ccccc2)C(C#N)(C#N)C2(C#N)CC1(N)NC2=O (centres undefined) | 0.01%
29 | CC(C)CNC(=S)NC(=O)c1ccccc1Cl | 32.2% (active)
30 | O=C(c1ccccn1)N(Cc1cccs1)C1(C(=O)NC2CCCCC2)CCCCC1 | 0.12%
31 | N=C1/C(=C\c2coc3ccccc3c2=O)C(=O)N=C2SC(c3ccncc3)=NN12 | 7.67%
32 | C=CCn1c(=O)c(C(=O)NCCNCC)c(O)c2ccccc21 | 0.84%
33 | Cc1c(O)c(=O)c2ccccc2n1C | 2.22%
34 | COc1ccc(S(=O)(=O)N2CN(Cc3ccco3)c3nc4ccccc4nc32)cc1 | 37.3% (active)
35 | CCNC(=O)NNC(=O)C1CC(c2cccs2)=NO1 (centres undefined) | 0%
36 | O=C(COC(=O)/C=C/c1ccc(Cl)cc1)NCCN1C(=O)CSC1=O | -0.09%
37 | COc1cc(NC(=O)CSc2nc3ccccc3n2-c2ccccc2)c(C)cc1[N+](=O)[O-] | 0.03%
38 | COc1cccc(/C(O)=C/c2nc3ccc(C(=O)NCCc4ccc(Cl)cc4)cc3[nH]c2=O)c1 | 0.43%
39 | CN1CC=C2C(C#N)=C(N)C(C#N)(C#N)[C@H](c3cccc(Cl)c3)C2C1 (some centres undefined) | 10.2%
40 | Cc1occc1C(=O)N=Nc1c(O)n(C)c2ccccc12 | 2.27%
41 | O=C(NCc1ccccc1)C1(c2cccc(F)c2)CCCC1 | 0.26%
42 | CC(=O)C1=C(C)N(CC2CC2)C(=O)N[C@H]1c1ccc(Br)cc1 | 36.6% (active)
43 | CCN(CC)c1ccc(/C=C2\C(=N)N3N=C(CC(=O)N4CCOCC4)SC3=NC2=O)cc1 | 0.25%
44 | COc1ccc(OC(C)C(=O)Nc2cccc(OC)c2)cc1 (centres undefined) | 0.45%
45 | Cn1cccc1/C=C1\SC(=S)N(CC(=O)O)C1=O | 3.44%
46 | Oc1ccc2ccc3cccc[n+]3c2c1 | 12.9% (active)
47 | COc1ccc(-c2c(C#N)c(N)nc3sc(C(=O)c4ccccc4)c(N)c23)cc1 | 0.01%
48 | N#CC1(C#N)C(c2ccccc2)OC23CCCCC2C1(C#N)C(=N)O3 (centres undefined) | 0.04%

Row | SMILES | fluorescence artifact activation
49 | COc1ccccc1NS(=O)(=O)c1ccccc1C#N | -0.04%
50 | CC(=NNC(=O)c1ccncc1)c1ccc2ccccc2c1O | 0.08%
51 | O=C1N/C(=C\c2ccsc2)C(=O)N1Cc1ccc(F)cc1 | 0.11%
52 | CCC(C)NC(=O)C1CC(=O)N(CCc2ccc(F)cc2)C1 (centres undefined) | 111% (active)
53 | O=C(c1ccccc1)N1C(=O)C(c2ccccc2)Oc2ccccc21 (centres undefined) | -0.12%
54 | CC(=O)NCC(O)c1ccc([N+](=O)[O-])cc1 (centres undefined) | -0.01%
55 | CCOC(=O)CCC(=O)NCc1ccc2c(c1)cc(C)n2C | 0.01%
56 | C[C@@H](C(=O)N1CCNCC1)n1cc(CCCN=C(N)N)nn1 | 29.3% (active)
57 | Cc1cc(/C=C2\NC(=S)N(C)C2=O)ccc1N1CCCC1 | 2.17%
58 | O=C(NCC1CCCO1)c1c(O)nc2sccn2c1=O (centres undefined) | 1.06%
59 | COc1ccc(C(Nc2ccc(S(=O)(=O)NCC3CCCO3)cc2)C(=O)NC(C)(C)C)cc1OC (centres undefined) | 0.01%
60 | CC(=O)c1ccc(NC(=O)C2CCCN(S(=O)(=O)c3c(C)[nH]c(=O)[nH]c3=O)C2)cc1 (centres undefined) | 20.3% (active)
61 | O=C(CCN1C(=O)/C(=C/c2ccccc2)SC1=S)NNC(=O)c1cccnc1 | 0.24%
62 | O=C(/C=C/c1cccc(F)c1)Nc1cc(S(=O)(=O)N2CCOCC2)ccc1N1CCCC1 | 0.02%
63 | COC(=O)c1sccc1Oc1ccc(Cl)cc1N1C(=O)CCC1=O | 0.03%
64 | Cc1c(O)ccc(/C(Cc2ccc3ccccc3n2)=N\N)c1O | -0.02%
65 | O=C(C[n+]1cccc2ccccc21)c1ccccc1 | 0.14%
66 | C[C@H](CO)NC(=O)[C@@H]1C[C@H]1[C@@H](NP(=O)(c1ccccc1)c1ccccc1)c1ccccc1 | 0.29%
67 | COCCCN(C(=O)c1cccnc1SC)c1c(N)n(Cc2ccccc2)c(=O)[nH]c1=O | 15.1% (active)
68 | COc1ccccc1N1CCN(C(=O)c2cn(-c3ccccc3)nc2-c2cccnc2)CC1 | 0.33%
69 | CN(N=Nc1ccc([N+](=O)[O-])cc1)c1ccccc1 | 7.25%
70 | COc1ccc(/C=C2\SC(=S)N(CCCC(=O)Nc3ccccn3)C2=O)cc1OC | 0.11%
71 | Cc1ccc(-n2c(C)n[nH]c2=S)cc1 | 1.66%
72 | O=C/C(=C\Nc1ccc(S(=O)(=O)CCO)cc1)c1nc2cc(Cl)ccc2o1 | 20.2% (active)

Row | SMILES | fluorescence artifact activation
73 | COc1ccc(-c2ccc(C3C(C#N)=C(N)Oc4n[nH]c(C)c43)o2)cc1 (centres undefined) | 14.3% (active)
74 | CCOC(=O)c1c(-c2ccccc2)csc1NC(=O)/C(C#N)=C\c1ccc(O)c(OC)c1 | 0.5%
75 | COC(=O)c1ccccc1-c1c2ccc(=N)cc-2oc2cc(N)ccc12 | 0.05%
76 | CC1CN/C(=C\C(=O)c2ccc(Br)cc2)C(=O)N1 (centres undefined) | -0.09%
77 | CN(C)c1ccc(/C=C2\CCC/C(=C\c3ccccc3)C2=O)cc1 | 0.02%
78 | N#C/C(=C\c1ccc(N2CCCCC2)o1)C(=O)Nc1cccc(Br)c1 | 1.73%
79 | Cc1cc(C)cc(C(=O)NC(CC(N)=O)c2ccc(N3CCCCCC3)c([N+](=O)[O-])c2)c1 (centres undefined) | 0.1%
80 | CCN(CC)c1ccc2cc(NC(=O)CCC(=O)O)c(=O)oc2c1 | 0.3%
81 | O=C(c1ccc(COc2ccccc2Br)o1)N1N=C(C(F)F)CC1(O)C(F)F (centres undefined) | 8.57%
82 | O=C(Cn1c(=O)oc2cc(S(=O)(=O)N3CCCC3)ccc21)N1CCc2ccccc2C1 | 0.09%
83 | COc1ccc(OC)c(/C=C/c2nc3ccccc3[nH]c2=O)c1 | 0.12%
84 | Clc1ccccc1/C=N/NC1=Nc2cccc3cccc1c23 | 0.08%
85 | Cc1ccc(NC(=O)C(OC(=O)c2ccc(F)cc2)c2ccccc2)cc1Cl (centres undefined) | -0.03%
86 | Cc1nc(NC(=O)c2ccccc2[N+](=O)[O-])sc1C(=O)N(C)C | 0.02%
87 | Cc1ccc2[nH]cc(/C=C/c3cc[n+](C)cc3)c2c1 | -0.07%
88 | COc1ccc(C(=O)/C=C/c2cn(CC(O)CN3CCN(C)CC3)c3ccccc23)cc1OC (centres undefined) | 18.9% (active)
89 | CCc1ccc(/C=C2\Oc3c(ccc(O)c3CN3CCN(C)CC3)C2=O)cc1 | -0.01%
90 | COc1cc(/C=C/C(=O)CC(=O)/C=C/c2ccc(O)c(OC)c2)ccc1O | 0.15%
91 | Cc1ccc(S(=O)(=O)N2CC(C(=O)O)=CC[C@H]2c2ccc(Cl)cc2)cc1 | 0.03%
92 | CC(C)OC(=O)CC(=O)CSc1nc(-c2ccc(F)cc2)cc(-c2ccccc2)c1C#N | 17.5% (active)
93 | O=S(=O)(CCN(CCS(=O)(=O)C(F)(F)F)CC1CCCO1)C(F)(F)F (centres undefined) | 0.02%
94 | CC(=O)Oc1ccc2c(c1)Oc1cc(OC(C)=O)ccc1C21OC(=O)c2ccccc21 | 13.6% (active)
